An excerpt weighted towards active compounds, which were near 2.3% of everything screened.
TRPC6 activator: mouse TRPC6 channel activators, primary screen, cell-based, HEK293, membrane potential dye; actives 0.13% (n = 310,000); Short transient receptor potential channel 6 (Mus musculus), Q61143; HEK293-TRPC6 membrane potential dye fluorescence; hits give high values; B-score at 10 µM;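 active means B-score of the integrated fluorescence ratio above library mean plus 3 SD, and starting fluorescence ratio within library mean plus 5 SD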;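 further: higher score means more depolarization so channel activation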
TRPC4 block: inhibitors of mouse TRPC4 channel, primary screen, Fluo4 calcium, HEK293 TRPC4beta/mu-opioid cells; actives 0.39% (n = 300,000); Short transient receptor potential channel 4 (Mus musculus), Q9QUQ5; B-score at 10 µM; DAMGO-evoked Fluo4 calcium flux; hits give low values; AID 2247, 2010;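 active means B-score over 3 SD under the library average, no early fluorescence shift, positive overall ratio signal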
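material = TRPC4beta/mu-opioid receptor HEK293 cell line | probe or stimulus = sequential submaximal and maximal DAMGO stimulation | compound dosing = one concentration per compound | measured by = Fluo4 Ca2+ flux fluorescence | evaluation = integrated fluorescence ratio relative to baseline, converted to per-well B score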
TRPC4 potent: positive allosteric modulators of TRPC4, primary screen, cell-based, mouse TRPC4beta, HEK293 mu-opioid, Fluo-4 calcium; actives 0.42% (n = 310,000); B-score at 10 µM; DAMGO EC20, Fluo-4 Ca2+ flux; hits give high values; Short transient receptor potential channel 4 (Mus musculus), Q9QUQ5;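 active means B-score of calcium response area above 5 SD of library B-scores, with initial fluorescence ratio within 5 SD of library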;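 further: B-score of integrated fluorescence ratio over time as area under calcium response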
TRPC6 inh: mouse TRPC6 channel inhibitors, primary screen, cell-based, HEK293, membrane potential dye | actives 1.1% (n = 310,000) | ACh-evoked depolarization; hits give low values | B-score at 10 µM;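 active means B-score under library mean minus 3 SD, initial fluorescence not abnormally high, positive integrated signal ratio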;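 further: B-score derived from integrated fluorescence ratio over the kinetic read; more negative B-score means stronger inhibition of depolarization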
TRPC4 agonist: activators of mouse TRPC4 channel, primary screen, Fluo4 calcium, HEK293 TRPC4beta/mu-opioid cells; Short transient receptor potential channel 4 (Mus musculus), Q9QUQ5; actives 0.49% (n = 310,000); Fluo4 calcium fluorescence; hits give high values; B-score at 10 µM;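 active means B-score above 5 SD of library B-scores, and initial fluorescence ratio not above library mean plus 5 SD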;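 further: positive B-score marks a calcium rise read as TRPC4 activation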
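System: HEK293 cells stably co-expressing mouse TRPC4beta and mu-opioid receptor; Schedule: Fluo4 dye loading 45 min at room temperature, 110 s recording; Detection: Fluo4 fluorescence, kinetic; Evaluation: B-scored integrated calcium fluorescence ratio; Controls: buffer (low) and maximal DAMGO (high).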
Starred values were filed as active, the others as inactive; i = inactive.

SMILES	TRPC6 activator	TRPC4 block	TRPC4 potent	TRPC6 inh	TRPC4 agonist
Cc1[nH]c2ccccc2c1CN1CCC(Cc2ccccc2)CC1	i	i	i	i	67*
CC(=O)N1CCN(c2ccccc2NC(=O)c2cccs2)CC1	i	-6*	i	i	i
CCCCN(C)CCNC(=O)C(NC(=O)C1CCC(C)CC1)C(C)C (stereo not given)	i	i	i	i	52*
C=CCSc1nnc2n(-c3ccccc3OC)c(=O)c3c4c(sc3n12)CCC4	i	-6*	i	i	i
CN(C)C(CNC(=O)CSc1nnc(-c2ccco2)o1)c1ccccc1 (stereo not given)	i	i	i	i	64*
CCn1cc(CN2CCC(n3nccc3NC(=O)Cc3ccccc3)CC2)cn1	i	i	i	i	i
COc1cccc(CNC(=O)CCC2CCCN(C/C=C/c3ccccc3OC)C2)c1 (stereo not given)	i	i	i	i	73*
Cc1cc(C)c(S(=O)(=O)NC2CCN(Cc3ccccc3)CC2)c(C)c1	i	i	i	i	i
CCOC(=O)C(=NCC1CCCO1)NNc1ccccc1Cl (stereo not given)	i	i	i	i	i
COC(=O)C1=C(C)NC=C([N+](=O)[O-])C1c1ccc(OC)cc1 (stereo not given)	i	i	i	i	i
Cc1ccc(C)c(NC(=S)NCC(c2ccccc2)N(C)C)c1 (stereo not given)	i	i	i	i	180*
CCOC(=O)C(=CNc1cscc1S(=O)(=O)C(C)C)C(=O)OCC	i	i	i	i	i
CCOP(=O)(c1ccccc1)c1nc(-c2ccccc2Cl)oc1N1CCCCC1 (stereo not given)	i	i	17*	i	i
CCc1nc(CN2CCCC(C(=O)c3ccc4c5c(cccc35)CC4)C2)c(C)[nH]1 (stereo not given)	i	i	i	i	116*
COCC(=O)N1CCC(Oc2ccc(C(=O)NCc3cc(C(C)C)no3)cc2)CC1	i	i	i	i	i
O=C(COc1ccc(Cl)cc1Cl)N1CCN(c2ccccn2)CC1	i	i	i	i	i
Cc1ccccc1Cn1c(CN2CCc3ccccc3C2)nc2c1c(=O)n(C)c(=O)n2C	i	i	119*	i	52*
CCOc1cccc(CNCCO)c1OCc1ccc(Cl)cc1	i	-7*	i	i	i
Cc1nn(-c2ccccn2)c2nc(-c3cccs3)cc(C(=O)N3CCOCC3)c12	i	i	12*	i	i
O=C(NNc1c(Cl)cc(Cl)cc1Cl)C1CCC1	i	i	i	i	i
Cc1ccc(C(C(=O)NC(C)(C)C)N(C(=O)CCC(=O)Nc2ccccn2)c2ccccc2F)cc1 (stereo not given)	i	-8*	i	i	i
COc1ccc(CNCCC(c2ccc(F)cc2)c2ccc(OC(C)C)cc2)cc1OC (stereo not given)	i	i	i	i	46*
CN(C)/C=C1\Cc2ccccc2C1=O	i	i	i	i	i
COc1cc(Cl)ccc1OCc1cc(C(=O)N(C)CC2CCCCO2)no1 (stereo not given)	i	i	i	i	i
Cn1c(NCc2ccccc2O)nc2ccccc21	i	-6*	i	i	i
Cc1cc(-n2c(C)cc(C(=O)CSc3nncn3C(C)C)c2C)no1	i	i	i	i	i
COC(=O)c1ccc2c(=O)[nH]c(COC(=O)CCC(=O)c3ccc(Cl)cc3)nc2c1	i	i	i	i	i
CC(O)[C@H]1CNCCN1CCc1cc(C(F)(F)F)cc(C(F)(F)F)c1 (stereo not given in full)	i	i	i	i	i
CN(C)CCOc1cc(Cl)cc(Cl)c1	i	i	26*	i	i
